Assay results taken from ChEMBL document CHEMBL3352608, “Medicinal chemistry optimization of antiplasmodial imidazopyridazine hits from high throughput screening of a softfocus kinase library: part 2” (J Med Chem, 2014).
≈ marks a conversion by molar mass, not a printed value.

Columns and labels:
Liver = assay: Metabolic stability in mouse liver microsomes assessed as compound remaining after 30 mins; type: ADME; conditions: 0.5 h
Summary of the method: (§1)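 One-point microsomal stability test: compound incubated 30 min with human, rat or mouse liver microsomes; percentage of parent remaining measured.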

Liver microsome [1] = assay: Metabolic stability in human liver microsomes assessed as compound remaining after 30 mins; type: ADME; conditions: 0.5 h; summary of the method: as §1
[2] = Aqueous solubility of the compound at pH 6.5; type: physicochemical; conditions: buffer
Liver microsome [3] = assay: Metabolic stability in rat liver microsomes assessed as compound remaining after 30 mins; type: ADME; conditions: 0.5 h; summary of the method: as §1
[4] = Aqueous solubility of the compound at pH 2; type: physicochemical; conditions: buffer
Plasmodium falciparum [5] = assay: Antiplasmodial activity against Plasmodium falciparum K1 by [3H]hypoxanthine incorporation assay; type: functional, organism-based
Summary of the method: (§2)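 Modified [3H]-hypoxanthine incorporation assay on P. falciparum asexual cultures, chloroquine and artesunate as references in every run. IC50 values are means of ≥2 independent experiments; individual values mostly within 2-fold (maximum 3-fold).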

Plasmodium falciparum [6] = assay: Antiplasmodial activity against Plasmodium falciparum NF54 by [3H]hypoxanthine incorporation assay; type: functional, organism-based; summary of the method: as §2
[7] = system: CHO cells (Cricetulus griseus); assay: Selectivity index, ratio of IC50 for Chinese hamster CHO cells to IC50 for Plasmodium falciparum
[8] = system: CHO cells (Cricetulus griseus); assay: Cytotoxicity against Chinese hamster CHO cells
CHO = assay: Cytotoxicity against CHO cells; type: cell-based, Cricetulus griseus; conditions: chinese hamster
[9] = Selectivity index, ratio of IC50 for CHO cells to IC50 for Plasmodium falciparum; type: toxicity, cell-based; conditions: hamster, read-out: Ratio IC50
[10] = Plasma concentration in mouse infected with Plasmodium berghei ANKA at 50 mg/kg/day, po after 4 hrs by HPLC analysis; type: ADME, organism-based; set-up: route oral
Summary of the method: (§3)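 P. berghei-infected mice dosed orally at 50 mg/kg daily for 4 days; blood sampled 1, 4 and 24 h after the first dose and analysed by HPLC for drug levels.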

[11] = Plasma concentration in mouse infected with Plasmodium berghei ANKA at 50 mg/kg/day, po after 1 hr by HPLC analysis; type: ADME, organism-based; set-up: route oral; summary of the method: as §3
Plasmodium berghei = assay: Antimalarial activity against Plasmodium berghei ANKA infected in mouse assessed as reduction in parasitemia at 50 mg/kg/day, po qd administered for 4 days relative to control; type: functional; set-up: Activity: scale not given: the % may be the effect or the level left
Summary of the method: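 Mice (n = 3) infected with GFP-transfected P. berghei ANKA; compound in HPMC suspension vehicle given orally once daily at 4, 24, 48 and 72 h after infection. Blood collected day 4 (96 h post-infection); parasitemia by flow cytometry (detection limit 0.1%). Activity = difference in mean % parasitemia between control and treated groups, as % of control.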

[12] = target: Voltage-gated inwardly rectifying potassium channel KCNH2 (Homo sapiens, UniProt Q12809); assay: Inhibition of human ERG channel by patch clamp technique
Voltage-gated inwardly rectifying potassium channel KCNH2, sequence (Q12809 whole entry): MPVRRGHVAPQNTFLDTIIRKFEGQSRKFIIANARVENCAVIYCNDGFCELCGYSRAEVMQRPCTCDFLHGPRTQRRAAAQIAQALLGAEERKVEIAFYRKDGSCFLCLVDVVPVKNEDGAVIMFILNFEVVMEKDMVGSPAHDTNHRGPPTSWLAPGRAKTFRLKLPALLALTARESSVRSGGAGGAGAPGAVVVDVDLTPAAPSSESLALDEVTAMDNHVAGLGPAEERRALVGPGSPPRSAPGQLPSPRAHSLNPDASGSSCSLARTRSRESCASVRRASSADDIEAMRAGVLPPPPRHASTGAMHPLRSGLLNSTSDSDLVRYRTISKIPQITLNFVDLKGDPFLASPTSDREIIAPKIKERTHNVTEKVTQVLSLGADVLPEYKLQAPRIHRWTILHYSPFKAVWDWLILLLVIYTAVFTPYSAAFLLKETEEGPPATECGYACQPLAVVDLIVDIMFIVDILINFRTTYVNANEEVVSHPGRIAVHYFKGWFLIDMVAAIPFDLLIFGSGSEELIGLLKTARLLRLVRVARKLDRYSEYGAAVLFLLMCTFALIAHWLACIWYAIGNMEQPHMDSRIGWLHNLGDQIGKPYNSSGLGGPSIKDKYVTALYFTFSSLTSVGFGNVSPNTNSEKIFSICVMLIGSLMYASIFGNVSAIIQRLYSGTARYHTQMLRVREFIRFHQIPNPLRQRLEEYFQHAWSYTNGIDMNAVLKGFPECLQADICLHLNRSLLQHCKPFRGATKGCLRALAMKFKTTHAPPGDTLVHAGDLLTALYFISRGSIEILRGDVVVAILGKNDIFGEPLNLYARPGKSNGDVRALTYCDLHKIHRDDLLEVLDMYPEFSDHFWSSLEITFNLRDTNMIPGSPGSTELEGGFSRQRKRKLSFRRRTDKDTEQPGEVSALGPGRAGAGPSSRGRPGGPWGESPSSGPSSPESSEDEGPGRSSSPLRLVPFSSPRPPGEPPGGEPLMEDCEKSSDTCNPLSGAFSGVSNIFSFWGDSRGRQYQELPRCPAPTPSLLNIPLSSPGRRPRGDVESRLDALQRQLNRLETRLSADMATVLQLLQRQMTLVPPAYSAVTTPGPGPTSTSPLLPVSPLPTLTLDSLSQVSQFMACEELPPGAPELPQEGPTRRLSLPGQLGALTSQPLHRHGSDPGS

[13] = Plasma concentration in mouse infected with Plasmodium berghei ANKA at 50 mg/kg/day, po after 24 hrs by HPLC analysis; type: ADME, organism-based; set-up: route oral; summary of the method: as §3

SMILES	Stability (Liver)	Stability (Liver microsome [1])	solubility [2]	Stability (Liver microsome [3])	solubility [4]	IC50 (Plasmodium falciparum [5])	IC50 (Plasmodium falciparum [6])	concentration at 4 h [10]	concentration at 1 h [11]	concentration at 24 h [13]	selectivity ratio [7]	Activity [8]	Activity (CHO)	selectivity ratio [9]	Activity (Plasmodium berghei)	MSD (Plasmodium berghei)	IC50 [12]
CS(=O)(=O)c1ccc(-c2cnc3ccc(-c4cccc(C(=O)NCCO)c4)nn23)cc1	Unstable	Unstable	> 100 µM	Unstable	> 200 µM	–	–	–	–	–	–	–	–	–	–	–	–
CS(=O)(=O)c1ccc(-c2cnc3ccc(-c4ccnc(C(F)(F)F)c4)nn23)cc1	–	–	< 5 µM	–	5.4 µM (≈ 2.26 µg/mL)	26 nM	45 nM	–	–	–	> 1000	Non-toxic	Non-toxic	> 1000	–	–	–
CS(=O)(=O)c1cccc(-c2ccc3ncc(-c4ccc(N)nc4)n3n2)c1	–	–	< 5 µM	–	192 µM (≈ 70.2 µg/mL)	19 nM	23 nM	–	–	–	–	–	–	–	–	–	–
C[S+]([O-])c1cccc(-c2ccc3ncc(-c4ccc(S(C)(=O)=O)cc4)n3n2)c1 (stereo not given)	Unstable	Unstable	157 µM (≈ 64.6 µg/mL)	Unstable	188 µM (≈ 77.4 µg/mL)	36 nM	39 nM	490 nM	590 nM	–	–	–	–	–	99.8%	14 days	4000 nM
CS(=O)(=O)c1ccc(-c2cnc3ccc(-c4cccc(S(=O)(=O)CCCN)c4)nn23)cc1	Stable	Stable	> 200 µM	Stable	> 200 µM	2.6 nM	3 nM	< 10 nM	–	< 10 nM	> 1000	Non-toxic	Non-toxic	> 1000	<40%	4 days	> 33000 nM
CS(=O)(=O)c1ccc(-c2cnc3ccc(-c4cccc(C(=O)N5CCC(O)CC5)c4)nn23)cc1	Stable	Stable	178 µM (≈ 84.8 µg/mL)	Stable	> 200 µM	–	6.5 nM	–	–	–	–	–	–	–	–	–	–
CS(=O)(=O)c1cccc(-c2ccc3ncc(-c4ccc(S(=O)(=O)N5CCNCC5)cc4)n3n2)c1	Unstable	Unstable	162 µM (≈ 80.6 µg/mL)	Unstable	166 µM (≈ 82.6 µg/mL)	8.8 nM	14 nM	–	–	–	–	–	–	–	–	–	–
C[S+]([O-])c1ccc(-c2cnc3ccc(-c4cccc(S(C)(=O)=O)c4)nn23)cc1 (stereo not given)	Stable	Stable	98 µM (≈ 40.3 µg/mL)	Stable	207 µM (≈ 85.2 µg/mL)	–	6.5 nM	–	–	–	–	–	–	–	99.7%	14 days	–
CS(=O)(=O)c1cccc(-c2ccc3ncc(-c4ccc(C(=O)N5CCC(O)C5)cc4)n3n2)c1 (stereo not given)	Stable	Stable	177 µM (≈ 81.9 µg/mL)	Stable	191 µM (≈ 88.3 µg/mL)	21 nM	18 nM	< 10 nM	–	< 10 nM	–	–	–	–	<40%	4 days	> 33000 nM
CS(=O)(=O)c1cccc(-c2ccc3ncc(-c4ccc(S(=O)(=O)CCCN)cc4)n3n2)c1	Stable	Stable	180 µM (≈ 84.7 µg/mL)	Stable	> 200 µM	9.4 nM	11 nM	–	–	–	> 1000	Non-toxic	Non-toxic	> 1000	–	–	–
C[S+]([O-])c1cccc(-c2ccc3ncc(-c4ccc(C(N)=O)cc4)n3n2)c1 (stereo not given)	–	–	< 5 µM	–	112 µM (≈ 42.2 µg/mL)	–	103 nM	–	–	–	–	–	–	–	–	–	–
C[S+]([O-])c1ccc(-c2cnc3ccc(-c4cccc([S+](C)[O-])c4)nn23)cc1 (stereo not given)	Unstable	Unstable	192 µM (≈ 75.9 µg/mL)	Unstable	205 µM (≈ 81.1 µg/mL)	30 nM	35 nM	760 nM	2440 nM	–	–	–	–	–	99.8%	25 days	12000 nM
O=S(=O)(c1cccc(-c2ccc3ncc(-c4ccc(-c5nnn[nH]5)cc4)n3n2)c1)C1CC1	–	–	183 µM (≈ 81.2 µg/mL)	–	< 5 µM	25 nM	43 nM	–	–	–	–	–	–	–	<40%	4 days	> 33000 nM
CS(=O)(=O)c1cccc(-c2ccc3ncc(-c4ccc(C(=O)N5CCNCC5)cc4)n3n2)c1	Stable	Stable	–	Stable	–	–	–	–	–	–	–	–	–	–	<40%	4 days	–
CS(=O)(=O)c1cccc(-c2ccc3ncc(-c4ccc(C(=O)O)cc4)n3n2)c1	–	–	–	–	–	–	–	–	–	–	> 1000	Non-toxic	Non-toxic	> 1000	–	–	–

Further lines, with some results ahead:

Stability (Liver)	Stability (Liver microsome [1])	solubility [2]	Stability (Liver microsome [3])	solubility [4]	IC50 (Plasmodium falciparum [5])	IC50 (Plasmodium falciparum [6])	concentration at 4 h [10]	concentration at 1 h [11]	concentration at 24 h [13]	SMILES	selectivity ratio [7]	Activity [8]	Activity (CHO)	selectivity ratio [9]	Activity (Plasmodium berghei)	MSD (Plasmodium berghei)	IC50 [12]
–	–	< 5 µM	–	< 5 µM	82 nM	96 nM	–	–	–	CS(=O)(=O)c1ccc(-c2cnc3ccc(-c4cncc(S(C)(=O)=O)c4)nn23)cc1	–	–	–	–	–	–	–
–	–	< 5 µM	–	< 5 µM	–	1050 nM	–	–	–	CS(=O)(=O)c1ccc(-c2cnc3ccc(-c4cncc(C(F)(F)F)c4)nn23)cc1	–	–	–	–	–	–	–
–	–	15 µM (≈ 5.48 µg/mL)	–	174 µM (≈ 63.6 µg/mL)	55 nM	69 nM	–	–	–	CS(=O)(=O)c1ccc(-c2cnc3ccc(-c4cncc(N)c4)nn23)cc1	–	–	–	–	–	–	–
–	–	< 5 µM	–	< 5 µM	9.9 nM	12 nM	–	–	–	CS(=O)(=O)c1cccc(-c2ccc3ncc(-c4ccc(S(C)(=O)=O)nc4)n3n2)c1	–	–	–	–	–	–	–
–	–	< 5 µM	–	16 µM (≈ 6.86 µg/mL)	42 nM	58 nM	–	–	–	CS(=O)(=O)c1cccc(-c2ccc3ncc(-c4cncc(S(C)(=O)=O)c4)n3n2)c1	–	–	–	–	–	–	–
–	–	13 µM (≈ 5.58 µg/mL)	–	52 µM (≈ 22.3 µg/mL)	610 nM	808 nM	–	–	–	CS(=O)(=O)c1cncc(-c2ccc3ncc(-c4ccc(S(C)(=O)=O)nc4)n3n2)c1	–	–	–	–	–	–	–
–	–	53 µM (≈ 22.8 µg/mL)	–	183 µM (≈ 78.6 µg/mL)	473 nM	636 nM	–	–	–	CS(=O)(=O)c1cncc(-c2ccc3ncc(-c4cncc(S(C)(=O)=O)c4)n3n2)c1	–	–	–	–	–	–	–
–	–	< 5 µM	–	< 5 µM	484 nM	662 nM	–	–	–	CS(=O)(=O)c1cncc(-c2ccc3ncc(-c4ccc(S(=O)(=O)C5CC5)cc4)n3n2)c1	–	–	–	–	–	–	–
–	–	8.6 µM (≈ 3.93 µg/mL)	–	190 µM (≈ 86.9 µg/mL)	–	2.2 nM	–	–	–	CS(=O)(=O)c1ccc(-c2cnc3ccc(-c4cccc(S(=O)(=O)CCO)c4)nn23)cc1	–	–	–	–	–	–	–
–	–	< 5 µM	–	18 µM (≈ 8.18 µg/mL)	31 nM	37 nM	–	–	–	CS(=O)(=O)c1cncc(-c2cnc3ccc(-c4cccc(S(=O)(=O)C5CC5)c4)nn23)c1	–	–	–	–	–	–	–
–	–	< 5 µM	–	< 5 µM	2 nM	3.3 nM	–	–	–	CS(=O)(=O)c1ccc(-c2cnc3ccc(-c4cccc(S(=O)(=O)C5CC5)c4)nn23)cn1	–	–	–	–	–	–	–
–	–	< 5 µM	–	6.3 µM (≈ 2.64 µg/mL)	1.2 nM	1.5 nM	–	–	–	NC(=O)c1ccc(-c2cnc3ccc(-c4cccc(S(=O)(=O)C5CC5)c4)nn23)cc1	> 1000	Non-toxic	Non-toxic	> 1000	–	–	–
